{
  "source": "ChEMBL document CHEMBL4477167",
  "about": "“Limonoids and Triterpenoids as 11β-HSD1 Inhibitors from Walsura robusta” (J Nat Prod, 2016)",
  "key": {"[1]": {"target": "T1, 11-beta-hydroxysteroid dehydrogenase 1 (Homo sapiens, UniProt P28845)", "assay": "Inhibition of human microsomal 11beta-HSD1 overexpressed in HEK293 cells using [3H]-cortisone as substrate assessed as formation of [3H]-cortisol at 10 uM using [3H]cortisone by scintillation proximity assay in presence of NADPH; call rule not given here", "outline": "(§1)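 Human or mouse 11β-HSD1 inhibition measured in vitro by scintillation proximity assay (SPA). Every isolate was first screened at a single concentration of 10 μM. […] Glycyrrhetinic acid served as the positive control. Other assay conditions follow an earlier report.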"}, "[2]": {"target": "11-beta-hydroxysteroid dehydrogenase 1 (Mus musculus, UniProt P50172)", "sequence (P50172 whole entry)": "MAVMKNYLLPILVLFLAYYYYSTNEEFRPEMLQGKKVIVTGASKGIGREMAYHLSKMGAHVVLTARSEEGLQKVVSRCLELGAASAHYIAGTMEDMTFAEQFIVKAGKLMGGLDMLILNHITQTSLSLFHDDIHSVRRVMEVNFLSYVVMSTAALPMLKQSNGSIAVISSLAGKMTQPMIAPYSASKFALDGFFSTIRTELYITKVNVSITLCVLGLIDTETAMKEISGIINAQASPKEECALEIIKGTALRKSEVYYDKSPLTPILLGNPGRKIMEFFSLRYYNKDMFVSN", "assay": "Inhibition of mouse microsomal 11beta-HSD1 overexpressed in HEK293 cells using [3H]-cortisone as substrate assessed as formation of [3H]-cortisol using [3H]cortisone by scintillation proximity assay in presence of NADPH"}, "[3]": {"target": "11-beta-hydroxysteroid dehydrogenase 1 (Mus musculus) (UniProt P50172)", "sequence (P50172 whole entry, looked up)": "as the sequence (P50172 whole entry) above", "assay": "Inhibition of mouse microsomal 11beta-HSD1 overexpressed in HEK293 cells using [3H]-cortisone as substrate assessed as formation of [3H]-cortisol at 10 uM using [3H]cortisone by scintillation proximity assay in presence of NADPH", "outline": "as §1"}, "[4]": {"target": "T1, 11-beta-hydroxysteroid dehydrogenase 1", "assay": "Inhibition of human microsomal 11beta-HSD1 overexpressed in HEK293 cells using [3H]-cortisone as substrate assessed as formation of [3H]-cortisol using [3H]cortisone by scintillation proximity assay in presence of NADPH"}},
  "data": [
    {"smiles": "C[C@@H](C[C@@H](O)[C@@H]1OC1(C)C)[C@H]1CC[C@@]2(C)C3=CC[C@H]4C(C)(C)C(=O)CC[C@]4(C)[C@H]3CC[C@]12C", "values": [
      {"measurement": "inhibition", "setting": "[1]", "value": "< 50", "unit": "%"},
      {"measurement": "IC50", "setting": "[2]; read-out: IC50", "value": 690, "unit": "nM"},
      {"measurement": "inhibition", "setting": "[3]", "value": "> 50", "unit": "%"}
    ]},
    {"smiles": "C[C@@H]([C@@H]1O[C@@H]1C(O)C(C)(C)O)[C@@H]1CC[C@]2(C)C3=CC[C@H]4C(C)(C)[C@H](O)CC[C@]4(C)[C@H]3CC[C@@]12C", "note": "(stereo partly specified)", "values": [
      {"measurement": "inhibition", "setting": "[1]", "value": "> 50", "unit": "%"},
      {"measurement": "IC50", "setting": "[2]; read-out: IC50", "value": 1200, "unit": "nM"},
      {"measurement": "inhibition", "setting": "[3]", "value": "> 50", "unit": "%"},
      {"measurement": "IC50", "setting": "[4]", "value": 1900, "unit": "nM"}
    ]},
    {"smiles": "C[C@@H](C[C@@H](O)[C@@H]1OC1(C)C)[C@H]1CC[C@@]2(C)C3=CC[C@H]4C(C)(C)[C@@H](O)CC[C@]4(C)[C@H]3CC[C@]12C", "values": [
      {"measurement": "inhibition", "setting": "[1]", "value": "< 50", "unit": "%"},
      {"measurement": "IC50", "setting": "[2]; read-out: IC50", "value": 3800, "unit": "nM"},
      {"measurement": "inhibition", "setting": "[3]", "value": "> 50", "unit": "%"}
    ]},
    {"smiles": "C[C@@H](C[C@@H](O)[C@H](O)C(C)(C)O)[C@@H]1CC[C@]2(C)C3=CC[C@H]4C(C)(C)C(=O)CC[C@]4(C)[C@H]3CC[C@@]12C", "values": [
      {"measurement": "inhibition", "setting": "[1]", "value": "< 50", "unit": "%"},
      {"measurement": "IC50", "setting": "[2]; read-out: IC50", "value": 880, "unit": "nM"},
      {"measurement": "inhibition", "setting": "[3]", "value": "> 50", "unit": "%"}
    ]},
    {"smiles": "CC(=O)O[C@H]1C[C@@]2(C)[C@H](c3ccoc3)C[C@H]3O[C@]32[C@]2(C)C(=O)C(O)=C3C(C)(C)C(=O)C=C[C@]3(C)[C@@H]12", "values": [
      {"measurement": "inhibition", "setting": "[1]", "value": "> 50", "unit": "%"},
      {"measurement": "IC50", "setting": "[2]; hek293", "value": "Not Active"},
      {"measurement": "IC50", "setting": "[4]", "value": 9900, "unit": "nM"}
    ]}
  ]
}
